Tests used:
Assay type in all cases: functional, cell-based
HepG2 = assay: Antiproliferative activity against human HepG2 cells after 24 hrs by MTT assay; conditions: HepG2, 24 h
Procedure, shortened: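 Tetrazolium MTT viability test; cells exposed to compound 24 h, absorbance read at 570 nm. Survival ratio = A treated / A control × 100%; IC50 is the concentration giving 50% loss of viability. Eight concentrations in two-fold dilutions, triplicate wells, mean of two separate experiments. Compounds dissolved in DMSO (0.01 mol/L stock); control wells received medium only.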

MCF7 = assay: Antiproliferative activity against human MCF7 cells after 24 hrs by MTT assay; conditions: MCF7, 24 h
Procedure, shortened: (§1)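 Cells grown at 37 °C in humidified 5% CO2 with benzylpenicillin and streptomycin. Compounds came from 0.01 mol/L DMSO stocks and were tested at eight two-fold dilutions in triplicate, with medium-only controls, for 24 h. MTT absorbance was read at 570 nm. Survival = A_treatment/A_control × 100. IC50 is the concentration giving 50% viability inhibition, as the mean of two separate experiments.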

BGC-823 = assay: Antiproliferative activity against human BGC823 cells after 24 hrs by MTT assay; conditions: BGC-823, 24 h; procedure, shortened: as §1
SMMC-7721 = assay: Antiproliferative activity against human SMMC7721 cells after 24 hrs by MTT assay; conditions: SMMC-7721, 24 h; procedure, shortened: as §1

Compound	IC50 (HepG2)	IC50 (MCF7)	IC50 (BGC-823)	IC50 (SMMC-7721)
CC(C)=CCC12OC(C)(C)C3CC(C=C4C(=O)c5ccccc5OC431)C2=O (stereo not drawn)	6.77 µM	13.9 µM	20.3 µM	10.5 µM
CC(C)=CCC12OC(C)(C)C3CC(C=C4C(=O)c5ccc(O)cc5OC431)C2=O (stereo not drawn)	23.4 µM	12.4 µM	17.6 µM	12.3 µM

From ChEMBL document CHEMBL1759837, “Studies on chemical modification and biology of a natural product, gambogic acid (III): determination of the essential pharmacophore for biological activity” (Eur J Med Chem, 2011)
